ChEMBL document CHEMBL1121744, “Synthesis and antihypertensive activity of a series of 8-substituted 1-oxa-3,8-diazaspiro[4.5]decan-2-ones” (J Med Chem, 1981)

Assays:
Canis familiaris [1] = experiment: Change in mean arterial pressure in anesthetized dogs for a dose of 0.1 mg/kg; assay type: functional, Canis lupus familiaris, Artery
Method in brief: (§1)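 Dogs anesthetized with sodium pentobarbital (35 mg/kg iv), femoral artery cannulated for pressure, ECG-triggered heart rate, femoral vein for dosing. Rising iv doses were given 90 min apart, and each dose is the full dose, not cumulative. Value is the maximal mean arterial pressure change 10–15 min after each dose, two dogs per compound, ±3 mmHg. Saline served as control.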

Rattus norvegicus = experiment: Antihypertensive activity as percentage fall in systolic blood pressure in spontaneously hypertensive rats after a period of 1 hr for a dose of 50 mg/kg; assay type: functional, Artery
Method in brief: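 Male Okamoto-Aoki SHR, trained, in groups of four matched for mean systolic pressure; one group per run received water vehicle. Oral dosing in water (0.1 mL per 10 g) on two consecutive mornings. After the day-2 dose, rats were restrained at 30.0 ± 1.0 °C. Systolic pressure was read by tail cuff (inflated to 300 mmHg, first pulse) at 1–4 h. % fall is versus the untreated control group, by 1-tail t test (p ≤ 0.05).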

[2] = target: T1, Adrenergic receptor alpha-1 (Rattus norvegicus, UniProt P15823+P23944+P43140); experiment: Antagonistic potency of compound for Alpha-1 adrenergic receptor; assay type: functional
T1 sequence (P15823 whole entry): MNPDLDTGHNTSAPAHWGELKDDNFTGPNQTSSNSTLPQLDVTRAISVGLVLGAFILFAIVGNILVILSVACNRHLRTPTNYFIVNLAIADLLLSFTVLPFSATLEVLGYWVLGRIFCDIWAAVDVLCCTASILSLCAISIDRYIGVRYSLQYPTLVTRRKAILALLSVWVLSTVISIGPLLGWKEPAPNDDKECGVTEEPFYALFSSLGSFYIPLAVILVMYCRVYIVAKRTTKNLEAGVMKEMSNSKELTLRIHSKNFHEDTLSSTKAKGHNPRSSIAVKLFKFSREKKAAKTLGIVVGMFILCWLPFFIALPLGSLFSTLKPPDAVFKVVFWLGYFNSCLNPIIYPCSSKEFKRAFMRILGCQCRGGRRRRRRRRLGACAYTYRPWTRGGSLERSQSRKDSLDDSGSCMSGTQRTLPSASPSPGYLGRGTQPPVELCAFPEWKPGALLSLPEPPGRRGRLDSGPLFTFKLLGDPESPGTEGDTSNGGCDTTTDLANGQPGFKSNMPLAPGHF
T1 sequence (P23944 whole entry): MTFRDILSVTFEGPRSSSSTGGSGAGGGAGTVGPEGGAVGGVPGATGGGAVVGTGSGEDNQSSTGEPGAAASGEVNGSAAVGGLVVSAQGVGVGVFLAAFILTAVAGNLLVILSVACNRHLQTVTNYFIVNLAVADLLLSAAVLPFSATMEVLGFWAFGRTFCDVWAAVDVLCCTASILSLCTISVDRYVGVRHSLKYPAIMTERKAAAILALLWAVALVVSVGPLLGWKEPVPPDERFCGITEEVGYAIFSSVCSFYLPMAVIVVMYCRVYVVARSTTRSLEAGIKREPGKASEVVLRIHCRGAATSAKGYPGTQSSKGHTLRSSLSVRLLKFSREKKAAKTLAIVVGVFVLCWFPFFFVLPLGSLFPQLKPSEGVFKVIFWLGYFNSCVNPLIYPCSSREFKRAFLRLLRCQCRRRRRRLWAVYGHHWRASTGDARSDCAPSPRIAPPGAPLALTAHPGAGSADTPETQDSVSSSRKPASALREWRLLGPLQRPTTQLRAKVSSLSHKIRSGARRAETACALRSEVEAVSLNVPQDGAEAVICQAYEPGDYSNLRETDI
T1 sequence (P43140 whole entry): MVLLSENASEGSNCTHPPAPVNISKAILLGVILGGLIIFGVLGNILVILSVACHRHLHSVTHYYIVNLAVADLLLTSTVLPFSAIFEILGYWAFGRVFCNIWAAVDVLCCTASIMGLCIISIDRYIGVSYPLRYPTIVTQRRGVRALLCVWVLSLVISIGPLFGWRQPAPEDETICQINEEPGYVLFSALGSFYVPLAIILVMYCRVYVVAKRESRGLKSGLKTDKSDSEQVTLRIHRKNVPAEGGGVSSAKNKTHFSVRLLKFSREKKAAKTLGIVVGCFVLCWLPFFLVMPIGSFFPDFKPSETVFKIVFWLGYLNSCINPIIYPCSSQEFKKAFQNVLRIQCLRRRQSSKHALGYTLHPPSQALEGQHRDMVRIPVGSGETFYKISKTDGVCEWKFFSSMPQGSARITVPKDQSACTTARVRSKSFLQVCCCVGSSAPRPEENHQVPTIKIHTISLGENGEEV

Canis familiaris [3] = experiment: Change in mean arterial pressure in anesthetized dogs for a dose of 1 mg/kg; assay type: functional, Canis lupus familiaris, Artery; method in brief: as §1

O=C1NCC2(CCN(CCc3c[nH]c4ccccc34)CC2)O1
MAP (Canis familiaris [1]): -2 mmHg | Decrease in blood pressure (Rattus norvegicus): 16% | pA2 [2]: 5.5 | MAP (Canis familiaris [3]): -11 mmHg

CN1CC2(CCN(CC(O)C3COc4ccccc4O3)CC2)OC1=O (stereo not drawn)
MAP (Canis familiaris [1]): 4 mmHg | Decrease in blood pressure (Rattus norvegicus): 28% | pA2 [2]: 4.5 | MAP (Canis familiaris [3]): -13 mmHg
